From PubChem
Rows were chosen to be rich in hits. Some 1.2% of all compounds tested hit in one or more screens of this group.
FN deposit inh = fibronectin deposition inhibition. AH1F fibroblasts, Alexa488-fibronectin deposition fluorescence, overnight. inhibition, % at 12.6 µM. actives 0.086% (n = 350,000);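 active = mean inhibition across replicates of 30% or more, regardless of how many single replicates reach that level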;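 note: positive control wells lacked labelled fibronectin entirely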
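Assay system: AH1F fibroblast monolayer, labelled fibronectin deposition. Amount: 10000 cells per well. Also added: labelled fibronectin 24 nM. Compound: single-point pinned compound. Incubation: cell attachment 1 h, compound and FN exposure overnight. Detection: fluorescence after three HBSS washes, excitation 485 nm, emission 525 nm. Read-out: inhibition of fibronectin deposition signal.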
A3G deaminase = APOBEC3G (human) deaminase inhibition; actives 0.28% (n = 330,000); inhibition, % at 20 µM; Q9HC16; recombinant A3G, ssDNA deamination FAM/TAMRA fluorescence;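 active = inhibition of at least 40% at 20 µM, with no more than 30% in the related APOBEC3A deaminase screen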;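 note: plate controls were DMSO wells with A3G for no effect and wells lacking A3G enzyme for full effect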
Target sequence (Q9HC16 whole entry, looked up): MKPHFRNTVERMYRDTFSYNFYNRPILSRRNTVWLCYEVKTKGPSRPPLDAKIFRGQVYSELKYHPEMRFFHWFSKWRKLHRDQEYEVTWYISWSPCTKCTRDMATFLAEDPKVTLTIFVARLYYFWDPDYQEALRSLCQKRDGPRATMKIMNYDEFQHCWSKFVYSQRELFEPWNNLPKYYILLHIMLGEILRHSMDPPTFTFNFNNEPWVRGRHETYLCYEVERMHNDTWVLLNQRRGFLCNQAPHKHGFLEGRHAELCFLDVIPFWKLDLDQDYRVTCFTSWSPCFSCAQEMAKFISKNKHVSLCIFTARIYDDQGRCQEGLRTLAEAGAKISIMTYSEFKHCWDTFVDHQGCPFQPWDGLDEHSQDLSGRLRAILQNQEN
ABHD5 PLIN5 PPI = ABHD5-PLIN5 protein interaction inhibition | Q00G26+Q8WTS1 | Split G. princeps luciferase complementation, luminescence, 4 h | inhibition, % at 4 µM | actives 0.78% (n = 360,000);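 active = inhibition above the mean inhibition across every tested compound plus 3 SD, cut at about 22% in these data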;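 note: 0% = DMSO only wells and the 100% control is not disclosed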
A3A deaminase = human APOBEC3A DNA deaminase inhibition; P31941; recombinant A3A, FAM/TAMRA ssDNA deamination fluorescence; inhibition, % at 20 µM; actives 0.41% (n = 330,000);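 active = at least 40% inhibition at 20 µM here, with at most 30% in a related deaminase screen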;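 note: plate controls were A3A with DMSO for no effect and wells lacking A3A enzyme for full effect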
Target sequence (P31941 whole entry, looked up): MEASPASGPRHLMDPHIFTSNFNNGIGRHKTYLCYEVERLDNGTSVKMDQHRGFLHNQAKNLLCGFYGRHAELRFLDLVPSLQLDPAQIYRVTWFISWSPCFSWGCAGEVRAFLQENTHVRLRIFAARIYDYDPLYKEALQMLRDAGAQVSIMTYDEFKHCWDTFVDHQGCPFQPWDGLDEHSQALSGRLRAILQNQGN
Active calls of the source: *; . = no result given.

SMILES | FN deposit inh | A3G deaminase | ABHD5 PLIN5 PPI | A3A deaminase
O=C(Cn1ccc([N+](=O)[O-])n1)N1CCc2ccccc21 | -0.8 | 1.3 | 0.1 | 5.0
Cc1cc(C)c(NC(=O)Cn2c(=O)n(Cc3ccco3)c(=O)c3ccccc32)c(C)c1 | . | -5.1 | 43.0* | -4.5
N#CC1=C(N)Oc2c(ccc3cccnc23)C1c1ccccc1 (configuration not stated) | 36.1* | -6.0 | 4.0 | -0.5
C#CCOCCOCCOCCNc1nc(N2CCN(C(=O)Cn3cc(CCCCN)nn3)CC2)nc(N2CCN(C(=O)Cn3cc(CC(C)O)nn3)CC2)n1 (configuration not stated) | 1.9 | -6.7 | 2.6 | -2.5
NCCc1c(-c2ccccc2)n(-c2ccccc2)c2ccccc12 | 44.3* | -5.7 | 1.4 | -3.7
O=c1c(Cl)c(Cl)cnn1Cc1nnc(-c2ccccc2Br)o1 | 39.3* | -5.3 | 15.2 | -0.8
CCCNC(=O)Nc1ccc2c(c1)C(=O)N(C)C[C@H](OC)[C@@H](C)CN(C(=O)CC)[C@@H](C)CO2 | 7.4 | . | . | .
COc1ccc(CNC[C@@H](CCCCN(C)Cc2ccc(OC)cc2)N2C[C@H](c3ccccc3)N(CCc3ccc(Cl)c(Cl)c3)C(=O)C2=O)cc1 | . | -2.6 | 31.6* | 1.3
COc1ccc(NC(=O)Nc2ccc3c(c2)[C@@H]2C[C@@H](CC(=O)N(C)C)O[C@@H](CO)[C@@H]2O3)cc1 | -16.6 | . | . | .
CO[C@H]1CN(C)C(=O)c2cc(NC(=O)C3CCOCC3)ccc2OC[C@@H](C)N(Cc2cccnc2)C[C@H]1C | -13.1 | . | . | .
O=C(CC(Nc1ccccc1)C(=O)O)c1ccccc1 (configuration not stated) | . | 0.2 | 22.8* | -0.7
CCCNC(=O)Nc1ccc2c(c1)C(=O)N(C)[C@@H]1CC[C@@H](CC(=O)O)O[C@H]1CO2 | -9.1 | . | . | .
CNc1ccc(Br)cc(C(=O)/C=C/c2ccc(Cl)cc2Cl)c1=O | 4.3 | 15.9 | 56.6* | 23.8
O=C(CBr)c1ccc([N+](=O)[O-])c(CS(=O)(=O)c2ccc(Cl)cc2)c1 | -4.8 | -1.9 | 26.9* | -3.8
CC(=O)NC[C@H]1[C@@H](c2ccc(C#CC(C)C)cc2)[C@@H](CO)N1C(=O)C1CC1 | -14.9 | . | . | .
COc1ccc(C(=O)C(CCC(CNC(C)(C)C)C(=O)c2ccc(OC)cc2)CNC(C)(C)C)cc1 (configuration not stated) | . | . | 41.4* | .
CC(=O)c1ccc(Nc2nc(-c3ccccc3)nc3ccccc23)cc1 | 1.7 | . | -6.2 | .
CCc1ccc2c(c1)/C(=N/N(C)C(=S)NC)C(=O)N2 | 4.6 | -0.1 | -1.2 | 1.1
C#CCOCCOCCOCCNc1nc(N2CCN(C(=O)CCCCCCCCCCNC(=O)Cn3cc(C[C@@H](C)O)nn3)CC2)nc(N2CCN(C(=O)CCCCCCCCCCNC(=O)[C@@H]([C@H](C)CC)n3cc(CCCCCN)nn3)CC2)n1 | . | 4.3 | 54.9* | 1.9
COC(=O)Nc1ccc(S(=O)(=O)N2CCCc3ccccc32)cc1 | 14.9* | -5.1 | -1.1 | -4.4
CCc1cccc2c(C(=O)CSc3nncn3-c3ccc(OC)cc3)c[nH]c12 | . | -5.1 | 1.9 | -1.5
Clc1cccc(Cc2c(-c3ccco3)nc3ccc(Br)cn23)c1 | 2.5 | . | 48.9* | .
COc1ccccc1N(CC(=O)N(c1ccccc1)C(C)C)S(=O)(=O)c1cccs1 | . | -2.9 | 1.9 | 1.8
C[C@@H]1CN([C@H](C)CO)C(=O)c2cc(C#CCN(C)C)cnc2O[C@@H]1CN(C)Cc1ccc(F)cc1 | -6.6 | . | . | .
CCOC(=O)c1c(NC(=O)/C=C\C(=O)O)sc(C)c1-c1ccccc1 | -3.6 | -5.7 | -0.3 | -5.7
SMILES | FN deposit inh | A3G deaminase | ABHD5 PLIN5 PPI | A3A deaminase
CNc1ccc(Br)cc(C(=O)/C=C/c2ccc(OC)cc2OC)c1=O | -5.0 | 13.6 | 14.2 | 17.9
CCc1ccc(S(=O)(=O)/N=C2/C=C(Sc3ncn[nH]3)C(=O)c3ccccc32)cc1 | . | . | 32.3* | .
COc1cccc(S(=O)(=O)Nc2ccc3c(c2)C(=O)N(C)[C@@H]2CC[C@@H](CC(=O)O)O[C@@H]2CO3)c1 | -18.6 | . | . | .
COc1ccc(C(=O)Nc2ccc(-c3ccc(C)o3)cc2)cc1S(=O)(=O)N1CCOCC1 | -8.8 | -2.9 | 22.3* | -1.8
C[C@@H]1CN([C@@H](C)CO)C(=O)Cc2cc(NS(=O)(=O)c3ccc(F)cc3)ccc2O[C@@H]1CN(C)S(C)(=O)=O | 1.4 | . | . | .
C#CCOCCOCCOCCNc1nc(N2CCN(C(=O)CCCCCCCCCCNC(=O)Cn3cc(CCCCCN)nn3)CC2)nc(N2CCN(C(=O)CCCCCCCCCCNC(=O)[C@@H]([C@H](C)O)n3cc(C)nn3)CC2)n1 | . | 3.8 | 34.1* | -4.2
COc1ccc(C2c3ccc4ccccc4c3Oc3ncn(CCCN(C)C)c(=N)c32)cc1 (configuration not stated) | 1.3 | -4.0 | 22.3* | 4.9
COc1ccc(CCNC(=O)C2CCN(Cc3nc(-c4ccccc4F)oc3C)CC2)cc1OC | 33.5* | 11.2 | 11.3 | -1.5
CC(C)(C)NC(=O)C[C@H]1C[C@H](C(=O)N2CCOCC2)[C@@]2(CCC3CCCC3)c3[nH]c4cc(-c5ccco5)ccc4c3CCN2C1=O | . | -1.0 | 31.9* | -2.7
CO[C@H]1CN(C)C(=O)c2ccc(NS(C)(=O)=O)cc2OC[C@@H](C)N(C)C[C@@H]1C | 0.5 | . | . | .
CCN(C(=O)COC(=O)CNC(=O)c1cccs1)c1c(N)n(Cc2ccccc2)c(=O)[nH]c1=O | 2.5 | . | 9.0 | .
COc1ccc(-c2ccc3c(c2)O[C@@H](CN(C)CC2CCOCC2)[C@H](C)CN([C@@H](C)CO)S3(=O)=O)cc1 | 0.1 | . | . | .
CC(C)NC(=O)Nc1ccc2c(c1)C(=O)N([C@@H](C)CO)C[C@@H](C)[C@H](CN(C)S(C)(=O)=O)OCCCC[C@@H](C)O2 | -9.7 | . | . | .
CC(C)N(C[C@H]1N[C@H](CO)[C@@H]1c1ccc(C2=CCCC2)cc1)C(=O)CN(C)C | -4.2 | . | . | .
C[C@@H]1CCCCO[C@@H](CN(C)C(=O)c2ccccc2)[C@H](C)CN([C@H](C)CO)C(=O)c2cc(NC(=O)c3ccccc3)ccc2O1 | -10.0 | . | . | .
Cc1noc(C)c1S(=O)(=O)N(C)C[C@@H]1Oc2ccc(N(C)C)cc2CC(=O)N([C@H](C)CO)C[C@H]1C | -6.0 | . | . | .
COc1ncccc1C(=O)NC1CCCc2c1cnn2-c1ccc(C)c(C)c1 (configuration not stated) | 30.8* | -6.0 | -8.7 | -6.5
CC(=O)Nc1ccc(NC(=O)c2nc(S(=O)(=O)Cc3cccc(C)c3)ncc2Cl)cc1 | 17.9 | 12.9 | 65.6* | -0.2
CS(=O)(=O)c1ccc(S(=O)CC(=O)OCc2ccccc2)c([N+](=O)[O-])c1 (configuration not stated) | -0.1 | . | 40.3* | .
